Results on two molecules are retold here after paper PMC3086766 (Bioconjugate chemistry, 2011).

Structures are written as SMILES. Several values for one entry are separate records, joined by “and”; a condition that tells them apart may be missing. Equal values may be shown once.

One series has as its system male ICR mice. As to the kind of experiment: In-vivo biodistribution study in mice. More on the design: species or system mouse. The note with it: for Blood uptake / Bone uptake / Brain uptake / Heart uptake / Kidney uptake / Liver uptake / Lung uptake / Muscle uptake / Pancreas uptake / Skin uptake / Spleen uptake: iv tail vein; for in vivo de-fluorination (from bone (femur) values): within 30 min post injection. The essentials: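 Normal male ICR mice (20–25 g), 6 per group, under isoflurane (1–2%, 1 L oxygen/min). Each received 25 μCi radiotracer in 0.15 mL saline via lateral tail vein. Killed by cardiac excision under anesthesia at 2 and 30 min. Organs weighed and gamma-counted. Percent dose per gram calculated against counts of 1.0% of initial dose, taken from 100-fold diluted injectate aliquots.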

Series [1] deals with AD plaques (β-amyloid plaques) in human brain tissue homogenates (Homo sapiens, UniProt P05067). As to the kind of experiment: In vitro competition binding assay against [18F]-AV-45 in AD brain homogenates. In short, it runs like this: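 Gray matter from human Alzheimer's brain sections with plaques, homogenized in PBS pH 7.2 (20–50 μg per tube). Incubated with [18F]-AV-45 and competitor (10−5–10−10 M, serially diluted in PBS with 0.1% BSA) in 1 mL final, 37 °C for 120 min. IMPY 600 nM defined nonspecific binding. Bound and free separated by vacuum filtration. Ki by nonlinear regression; n = 5–6.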
Chain of AD plaques (β-amyloid plaques) in human brain tissue homogenates (P05067 672-713 limits assumed): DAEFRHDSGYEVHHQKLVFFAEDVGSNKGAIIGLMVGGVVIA

A word on the Ki: it is a dissociation constant, usually derived from enzyme kinetics or from competition with a known ligand. Lower therefore signals higher affinity. Consider `CNc1ccc(/C=C/c2ccc(OCCOCCOCCNC(=O)CO/N=C/c3ccc(OCCOCCOCCF)nc3)nc2)cc1` [[^18F]23, 2-((E)-(6-(2-(2-(2-fluoroethoxy)ethoxy)ethoxy)pyridin-3-yl)methyleneaminooxy)-N-(2-(2-(2-(5-((E)-4-(methylamino)styryl)pyridin-2-yloxy)ethoxy)ethoxy)ethyl)acetamide], for which, in the series on male ICR mice (2 min post injection), the Blood uptake worked out at 9.34 ± 1.37 % dose/gram; the Bone uptake was 2.00 ± 0.33 % dose/gram; the Brain uptake is 1.69 % dose/gram and 1.69 ± 0.44 % dose/gram; the Heart uptake was determined as 13.1 ± 3.08 % dose/gram. In the series with male ICR mice (2 min post injection), the Kidney uptake is reported as 14.1 ± 2.85 % dose/gram, the Liver uptake came to 22.2 ± 3.99 % dose/gram, the Lung uptake was determined as 7.09 ± 1.37 % dose/gram and the Muscle uptake came to 1.32 ± 0.50 % dose/gram. In the series with male ICR mice (2 min post injection), this molecule yielded a Pancreas uptake of 5.13 ± 1.08 % dose/gram, a Skin uptake of 0.79 ± 0.20 % dose/gram and a Spleen uptake of 4.81 ± 1.18 % dose/gram. In the series on male ICR mice (30 min post injection), the Blood uptake was 4.94 ± 0.91 % dose/gram, the Bone uptake is 2.27 ± 0.41 % dose/gram, the Brain uptake worked out at 0.96 ± 0.16 % dose/gram and the Heart uptake was found to be 3.72 ± 0.84 % dose/gram. In the series with male ICR mice (30 min post injection), this molecule came in with a Kidney uptake of 6.83 ± 1.93 % dose/gram, a Liver uptake of 19.1 ± 3.65 % dose/gram, a Lung uptake of 3.53 ± 0.38 % dose/gram and a Muscle uptake of 1.56 ± 0.27 % dose/gram. In the series on male ICR mice (30 min post injection), the Pancreas uptake was found to be 2.28 ± 0.48 % dose/gram, the Skin uptake is given as 1.50 ± 0.25 % dose/gram and the Spleen uptake worked out at 3.57 ± 0.68 % dose/gram. In addition, the “in vivo de-fluorination (from bone (femur) values)” value in the series with male ICR mice is reported as “very little de-fluorination”. The molecule also showed a Ki in series [1] of 11.8 ± 3.06 nM.

`CNc1ccc(/C=C/c2ccc(OCCOCCOCCOCCOCCOCCNC(=O)CO/N=C/c3ccc(OCCOCCOCCF)nc3)nc2)cc1` [[^18F]24, 2-((E)-(6-(2-(2-(2-fluoroethoxy)ethoxy)ethoxy)pyridin-3-yl)methyleneaminooxy)-N-(17-(5-((E)-4-(methylamino)styryl)pyridin-2-yloxy)-3,6,9,12,15-pentaoxaheptadecyl)acetamide]: in the series with male ICR mice (2 min post injection), the Blood uptake came out at 4.19 ± 1.04 % dose/gram; the Bone uptake is on record as 1.76 ± 0.31 % dose/gram; the Brain uptake was 0.48 % dose/gram and 0.48 ± 0.12 % dose/gram; the Heart uptake turned out to be 12.3 ± 1.79 % dose/gram. Besides, in the series on male ICR mice (2 min post injection), the Kidney uptake is 15.4 ± 3.54 % dose/gram, the Liver uptake amounted to 29.4 ± 5.09 % dose/gram, the Lung uptake is listed as 3.70 ± 1.06 % dose/gram and the Muscle uptake is recorded as 1.42 ± 0.46 % dose/gram. In the series on male ICR mice (2 min post injection), this molecule displayed a Pancreas uptake of 3.32 ± 0.58 % dose/gram, a Skin uptake of 1.14 ± 0.44 % dose/gram and a Spleen uptake of 3.11 ± 0.45 % dose/gram. In the series with male ICR mice (30 min post injection), the Blood uptake was 2.81 ± 0.22 % dose/gram; the Bone uptake came out at 1.62 ± 0.10 % dose/gram; the Brain uptake is 0.92 % dose/gram and 0.92 ± 0.11 % dose/gram; the Heart uptake is listed as 4.17 ± 0.61 % dose/gram. In the series with male ICR mice (30 min post injection), this molecule came in with a Kidney uptake of 7.78 ± 0.85 % dose/gram, a Liver uptake of 10.9 ± 1.17 % dose/gram, a Lung uptake of 2.43 ± 0.33 % dose/gram and a Muscle uptake of 2.01 ± 0.21 % dose/gram. Besides, in the series with male ICR mice (30 min post injection), the Pancreas uptake was 2.22 ± 0.23 % dose/gram, the Skin uptake is recorded as 1.78 ± 0.13 % dose/gram and the Spleen uptake was determined as 1.63 ± 0.19 % dose/gram. In addition, the “in vivo de-fluorination (from bone (femur) values)” value in the series with male ICR mice is reported as “very little de-fluorination”.
